The text below walks through data of ChEMBL document CHEMBL1152805, “Dual inhibitors of phosphodiesterase-4 and serotonin reuptake” (J Med Chem, 2009).

In general, pKi refers to −log10 of the Ki, conventionally taken in molar units. The term pIC50 denotes the IC50 on a negative log10 scale, so that one unit is a factor of ten.

Molecules are shown by their SMILES. pIC50, pKi: −log10 of the molar value. Calls of active or inactive are those of the source. No cut-off for these calls is given here.

Series [1] relates to Mus musculus. Put plainly: Antidepressant activity in ICR mouse assessed as decrease in immobility duration at 0.5 umol/kg, ip administered 30 mins prior to test by forced swimming test. The format is functional, organism-based. In outline:
(§1)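 Male ICR mice (26.2 ± 0.3 g), 12 h light cycle. Drug in 0.9% saline with 5% DMSO, given i.p. 30 min before the forced-swim test. Lower doses were tested first, then higher doses 1 week later after re-randomization. Swim pretest on 2 successive days, test 24 h later: 6 min in a cylinder with 28 cm of water at 23 ± 1°C, recording immobility. n = 9–11; ANOVA with Dunnett's test.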

Series [2] deals with Mus musculus. Put plainly: Antidepressant activity in ICR mouse assessed as decrease in immobility duration at 1 umol/kg, ip administered 30 mins prior to test by forced swimming test. The format is functional, organism-based. In outline:
as §1

Series [3] relates to Mus musculus. Put plainly: Antidepressant activity in BALB/c mouse assessed as decrease in immobility duration at 37.4 umol/kg, ip administered 23 hrs, 5 hrs and 1 hr prior to test measured after 4 weeks by forced swimming test. It counts as functional, organism-based. In outline:
(§2)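 Male Balb/c mice (22.4 ± 0.1 g), second session run 4 weeks after the first. Drug in 0.9% saline with 5% DMSO (vehicle alone as control), given i.p. 23, 5 and 1 hr before the forced-swim test, with no pretest training. Each mouse was placed 6 min in a water-filled cylinder (23 ± 1°C) and immobility duration recorded. n = 10–11; one-way ANOVA with Dunnett's test.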

Series [4] relates to Mus musculus. As to the kind of experiment: Antidepressant activity in BALB/c mouse assessed as decrease in immobility duration at 1 mg/kg, ip administered 23 hrs, 5 hrs and 1 hr prior to test measured after 4 weeks by forced swimming test. Also on record: dose 1 mg/kg. The format is functional, organism-based. In outline: as §2
The test system of series [5] is Liver microsomes. Put plainly: Metabolic stability in human liver microsomes assessed as half life after 60 mins by HPLC in presence of NADPH. It counts as ADME, Microsome. The following applies: 1 h. In outline:
(§3)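 Liver microsomes (0.5 mg protein) in potassium phosphate buffer, pH 7.4, with an NADPH-generating system (NADP+, glucose-6-phosphate, G6P dehydrogenase), DETAPAC and MgCl2. Test compound added at 40 µM and incubated at 37 °C with shaking. Samples stopped with CH2Cl2/2-propanol at 0, 10, 25, 40 and 60 min. Substrate loss measured by HPLC and half-life calculated.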

A short description of series [6]: Metabolic stability in mouse liver microsomes assessed as half life at 40 uM after 60 mins by HPLC in presence of NADPH. It counts as ADME, Microsome. The following applies: 1 h. The method in brief: as §3
(In general: Microsomes from liver hold many membrane-bound enzymes, among them those of drug oxidation.)

In series [7] the test system is Mus musculus. As to the kind of experiment: Antidepressant activity in ICR mouse assessed as decrease in immobility duration at 10 umol/kg, ip administered 30 mins prior to test after 1 week by forced swimming test. It counts as functional, organism-based. The method in brief:
as §1

Series [8] addresses 3',5'-cyclic-AMP phosphodiesterase 4B (Homo sapiens, UniProt Q07343). As to the kind of experiment: Inhibition of human recombinant PDE4B3 assessed as inhibition of cAMP hydrolysis.
For series [9], the target named is 3',5'-cyclic-AMP phosphodiesterase 4A (Homo sapiens, UniProt P27815). Put plainly: Inhibition of human recombinant PDE4A1 assessed as inhibition of cAMP hydrolysis.
Series [10] relates to Mus musculus. As to the kind of experiment: Antidepressant activity in ICR mouse assessed as decrease in immobility duration at 5 umol/kg, ip administered 30 mins prior to test after 1 week by forced swimming test. The format is functional, organism-based. In outline: as §1
Series [11] has as its target T1, Sodium-dependent dopamine transporter (Homo sapiens, UniProt Q01959). As to the kind of experiment: Displacement of [3H]dopamine from human recombinant DAT expressed in HEK293 cells by scintillation counting. The format is cell-based. In outline:
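Suspended HEK-hDAT cells preincubated 10 min at 25 °C with test compound in Krebs-HEPES buffer. [3H]dopamine then added (20 nM final) for 10 min. Uptake stopped by filtration onto polyethylenimine-soaked GF/C filters, and radioactivity counted. Specific uptake defined with 5 µM mazindol. Triplicates, 3–4 experiments; Ki by Cheng-Prusoff.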
In general terms: Displacement assays read how much labelled ligand stays bound in the presence of the test substance.

The subject of series [12] is Mus musculus. As to the kind of experiment: Antidepressant activity in BALB/c mouse assessed as decrease in immobility duration at 32.3 umol/kg, ip administered 23 hrs, 5 hrs and 1 hr prior to test measured after 4 weeks by forced swimming test. The format is functional, organism-based. In outline:
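Male Balb/c mice received subchronic i.p. dosing at 23, 5 and 1 hr before the forced-swim test, with no pretest training. This session ran 4 weeks after the acute session. Vehicle was saline with 5% DMSO. The swim lasted 6 min in a cylinder of water 28 cm deep at 23 ± 1°C, scoring immobility duration. n = 10–11. One-way ANOVA with Dunnett's test.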

Series [13] concerns Mus musculus. Put plainly: Antidepressant activity in ICR mouse assessed as decrease in immobility duration at 65 umol/kg, ip administered 30 mins prior to test by forced swimming test. The format is functional, organism-based.
For series [14], the system named is Mus musculus. As to the kind of experiment: Antidepressant activity in BALB/c mouse assessed as decrease in immobility duration at 20 mg/kg, ip administered 30 mins prior to test by forced swimming test. It counts as functional, organism-based. Also noted: dose 20 mg/kg. The method in brief:
(§4)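 Acute dosing in male Balb/c mice (22.4 ± 0.1 g), i.p. 30 min before the forced-swim test. Vehicle was saline with 5% DMSO. Pretest swims were given on two successive days, then the test 24 h later. Each swim lasted 6 min in a cylinder of water 28 cm deep at 23 ± 1°C, scoring immobility (upright floating). n = 10–11. One-way ANOVA with Dunnett's test.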

In series [15] the test system is Mus musculus. As to the kind of experiment: Antidepressant activity in ICR mouse assessed as decrease in immobility duration at 40 mg/kg, ip by forced swimming test. Also noted: dose 40 mg/kg. It counts as functional, organism-based.
For series [16], the system named is Mus musculus. As to the kind of experiment: Antidepressant activity in ICR mouse assessed as decrease in immobility duration at 0.5 mg/kg, ip by forced swimming test. The format is functional, organism-based. Also on record: dose 0.5 mg/kg.
Series [17] relates to Mus musculus. Put plainly: Antidepressant activity in ICR mouse assessed as decrease in immobility duration at 0.5 mg/kg, ip once a day for 8 days by forced swimming test. It counts as functional, organism-based. Also noted: dose 0.5 mg/kg.
The test system of series [18] is Mus musculus. As to the kind of experiment: Antidepressant activity in BALB/c mouse assessed as decrease in immobility duration at 37.4 umol/kg, ip administered 30 mins prior to test by forced swimming test. It counts as functional, organism-based. The method in brief:
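Acute dosing in male Balb/c mice (22.4 ± 0.1 g). Drug in 0.9% saline with 5% DMSO, given i.p. 30 min before the forced-swim test. Swim pretest once daily on 2 successive days, then test 24 h later. Each session was 6 min in a cylinder filled to 28 cm with water at 23 ± 1°C, scoring immobility duration. n = 10–11; ANOVA with Dunnett's test.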

The test system of series [19] is Mus musculus. Put plainly: Antidepressant activity in BALB/c mouse assessed as decrease in immobility duration at 35.5 umol/kg, ip administered 30 mins prior to test by forced swimming test. It counts as functional, organism-based. The method in brief:
as §4

The target of series [20] is 3',5'-cyclic-AMP phosphodiesterase 4D (Homo sapiens, UniProt Q08499). As to the kind of experiment: Inhibition of human recombinant PDE4D3.
Series [21] has as its target T2, Sodium-dependent noradrenaline transporter (Homo sapiens, UniProt P23975). As to the kind of experiment: Displacement of [3H]norepinephrine from human recombinant NET expressed in HEK293 cells by scintillation counting. It counts as cell-based.
The target of series [22] is T2, Sodium-dependent noradrenaline transporter. Put plainly: Displacement of [125I]RTI-55 from human recombinant NET expressed in HEK293 cells by scintillation counting. It counts as cell-based.
The target in series [23] is T1, Sodium-dependent dopamine transporter. As to the kind of experiment: Displacement of [125I]RTI-55 from human recombinant DAT expressed in HEK293 cells by scintillation counting. It counts as cell-based.
The target in series [24] is T3, Sodium-dependent serotonin transporter (Homo sapiens, UniProt P31645). The format is cell-based, HEK293.
Series [25] has as its target T3, Sodium-dependent serotonin transporter. As to the kind of experiment: biochemical. It counts as cell-based, HEK293.

T1 sequence (Q01959 whole entry): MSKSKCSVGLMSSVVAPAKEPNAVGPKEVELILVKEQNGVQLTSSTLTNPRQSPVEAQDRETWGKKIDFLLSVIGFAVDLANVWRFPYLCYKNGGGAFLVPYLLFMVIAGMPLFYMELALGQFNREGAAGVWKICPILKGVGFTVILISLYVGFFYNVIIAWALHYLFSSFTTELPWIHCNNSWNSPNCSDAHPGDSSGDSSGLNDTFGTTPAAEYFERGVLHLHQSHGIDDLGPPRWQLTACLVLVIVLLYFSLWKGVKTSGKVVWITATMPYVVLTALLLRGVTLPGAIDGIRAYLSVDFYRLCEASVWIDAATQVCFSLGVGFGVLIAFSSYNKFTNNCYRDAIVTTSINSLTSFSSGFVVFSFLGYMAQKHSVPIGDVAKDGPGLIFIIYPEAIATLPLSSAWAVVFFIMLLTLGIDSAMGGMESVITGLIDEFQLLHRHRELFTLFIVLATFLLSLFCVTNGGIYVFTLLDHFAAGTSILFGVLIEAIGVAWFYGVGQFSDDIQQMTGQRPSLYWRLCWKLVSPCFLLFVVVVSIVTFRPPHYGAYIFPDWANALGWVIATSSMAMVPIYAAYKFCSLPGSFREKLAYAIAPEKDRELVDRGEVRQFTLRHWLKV
Chain of 3',5'-cyclic-AMP phosphodiesterase 4A (P27815 whole entry): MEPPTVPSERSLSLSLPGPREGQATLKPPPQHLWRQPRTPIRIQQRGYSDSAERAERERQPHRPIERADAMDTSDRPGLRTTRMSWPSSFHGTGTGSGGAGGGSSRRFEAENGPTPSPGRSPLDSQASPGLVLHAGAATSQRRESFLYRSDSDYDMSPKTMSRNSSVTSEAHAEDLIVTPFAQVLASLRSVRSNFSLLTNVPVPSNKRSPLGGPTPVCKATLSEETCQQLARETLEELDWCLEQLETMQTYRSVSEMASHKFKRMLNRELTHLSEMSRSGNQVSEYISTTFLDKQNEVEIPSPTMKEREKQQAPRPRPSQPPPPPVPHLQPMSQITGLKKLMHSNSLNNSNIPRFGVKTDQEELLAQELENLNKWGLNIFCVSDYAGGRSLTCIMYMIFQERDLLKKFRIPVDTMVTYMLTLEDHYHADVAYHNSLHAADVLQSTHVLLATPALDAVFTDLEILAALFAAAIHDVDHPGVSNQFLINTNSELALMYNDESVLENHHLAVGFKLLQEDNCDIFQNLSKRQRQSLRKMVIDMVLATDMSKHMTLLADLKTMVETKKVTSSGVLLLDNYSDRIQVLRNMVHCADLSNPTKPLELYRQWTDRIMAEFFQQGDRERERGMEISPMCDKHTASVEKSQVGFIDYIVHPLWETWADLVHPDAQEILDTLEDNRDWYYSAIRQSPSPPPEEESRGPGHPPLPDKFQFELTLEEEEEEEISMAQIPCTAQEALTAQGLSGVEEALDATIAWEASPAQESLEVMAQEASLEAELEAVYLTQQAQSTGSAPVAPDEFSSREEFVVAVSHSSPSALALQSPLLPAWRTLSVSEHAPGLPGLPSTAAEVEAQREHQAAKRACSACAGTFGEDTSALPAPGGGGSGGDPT
T3 sequence (P31645 whole entry): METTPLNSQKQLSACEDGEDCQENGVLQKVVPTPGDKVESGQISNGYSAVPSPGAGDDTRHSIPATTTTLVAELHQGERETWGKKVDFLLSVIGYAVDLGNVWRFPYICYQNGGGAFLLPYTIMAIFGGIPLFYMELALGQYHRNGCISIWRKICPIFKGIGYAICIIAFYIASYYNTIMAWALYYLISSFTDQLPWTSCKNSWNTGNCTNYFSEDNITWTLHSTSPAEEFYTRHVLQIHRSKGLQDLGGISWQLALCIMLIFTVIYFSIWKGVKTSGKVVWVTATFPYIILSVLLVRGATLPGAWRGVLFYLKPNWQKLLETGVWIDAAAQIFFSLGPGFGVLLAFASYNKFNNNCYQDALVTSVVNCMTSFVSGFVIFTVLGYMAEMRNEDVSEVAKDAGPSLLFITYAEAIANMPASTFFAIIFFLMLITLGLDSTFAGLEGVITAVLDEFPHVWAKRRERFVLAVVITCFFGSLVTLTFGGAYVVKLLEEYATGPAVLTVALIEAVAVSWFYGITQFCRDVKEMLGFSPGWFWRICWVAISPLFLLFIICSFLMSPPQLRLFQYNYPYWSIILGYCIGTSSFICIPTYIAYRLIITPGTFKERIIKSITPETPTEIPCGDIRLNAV
Chain of 3',5'-cyclic-AMP phosphodiesterase 4B (Q07343 whole entry): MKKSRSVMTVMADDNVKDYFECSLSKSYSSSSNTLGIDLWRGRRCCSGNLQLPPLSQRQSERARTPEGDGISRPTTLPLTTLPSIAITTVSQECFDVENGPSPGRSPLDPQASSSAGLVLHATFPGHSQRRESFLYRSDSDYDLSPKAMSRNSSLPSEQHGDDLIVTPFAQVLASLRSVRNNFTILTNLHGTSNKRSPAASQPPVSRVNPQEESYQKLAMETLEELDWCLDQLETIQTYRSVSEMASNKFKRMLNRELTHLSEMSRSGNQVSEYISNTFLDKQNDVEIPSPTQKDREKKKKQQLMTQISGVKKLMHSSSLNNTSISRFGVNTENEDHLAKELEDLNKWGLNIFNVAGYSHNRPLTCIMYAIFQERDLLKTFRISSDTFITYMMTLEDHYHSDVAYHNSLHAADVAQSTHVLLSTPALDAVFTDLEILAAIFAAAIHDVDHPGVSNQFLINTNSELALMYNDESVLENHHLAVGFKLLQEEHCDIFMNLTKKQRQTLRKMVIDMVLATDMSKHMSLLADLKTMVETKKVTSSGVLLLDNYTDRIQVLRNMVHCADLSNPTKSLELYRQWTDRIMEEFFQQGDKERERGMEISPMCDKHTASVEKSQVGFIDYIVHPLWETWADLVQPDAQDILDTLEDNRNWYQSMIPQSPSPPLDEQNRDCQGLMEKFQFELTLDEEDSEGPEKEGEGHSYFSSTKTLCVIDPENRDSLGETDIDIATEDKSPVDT
Chain of 3',5'-cyclic-AMP phosphodiesterase 4D (Q08499 whole entry): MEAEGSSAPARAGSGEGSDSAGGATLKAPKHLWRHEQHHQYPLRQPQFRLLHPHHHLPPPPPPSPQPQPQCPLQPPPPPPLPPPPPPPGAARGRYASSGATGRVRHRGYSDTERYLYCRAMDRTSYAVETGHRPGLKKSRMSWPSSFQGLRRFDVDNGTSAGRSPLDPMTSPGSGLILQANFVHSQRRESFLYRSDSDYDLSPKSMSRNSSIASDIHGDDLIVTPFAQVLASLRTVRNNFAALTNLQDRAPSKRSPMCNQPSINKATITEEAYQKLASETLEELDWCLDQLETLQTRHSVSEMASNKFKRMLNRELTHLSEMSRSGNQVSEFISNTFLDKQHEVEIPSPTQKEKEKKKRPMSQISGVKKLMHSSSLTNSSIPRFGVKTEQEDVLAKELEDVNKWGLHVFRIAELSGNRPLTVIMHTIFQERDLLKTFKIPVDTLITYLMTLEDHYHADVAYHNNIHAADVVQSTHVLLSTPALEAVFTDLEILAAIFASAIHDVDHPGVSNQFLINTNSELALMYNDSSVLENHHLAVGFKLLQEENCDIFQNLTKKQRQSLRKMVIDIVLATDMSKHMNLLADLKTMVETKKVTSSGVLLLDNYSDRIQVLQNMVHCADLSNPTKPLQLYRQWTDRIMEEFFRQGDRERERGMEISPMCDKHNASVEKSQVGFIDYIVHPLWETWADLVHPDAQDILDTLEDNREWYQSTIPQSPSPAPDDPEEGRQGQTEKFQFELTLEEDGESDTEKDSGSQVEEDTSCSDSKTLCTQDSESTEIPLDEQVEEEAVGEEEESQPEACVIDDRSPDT
T2 sequence (P23975 whole entry): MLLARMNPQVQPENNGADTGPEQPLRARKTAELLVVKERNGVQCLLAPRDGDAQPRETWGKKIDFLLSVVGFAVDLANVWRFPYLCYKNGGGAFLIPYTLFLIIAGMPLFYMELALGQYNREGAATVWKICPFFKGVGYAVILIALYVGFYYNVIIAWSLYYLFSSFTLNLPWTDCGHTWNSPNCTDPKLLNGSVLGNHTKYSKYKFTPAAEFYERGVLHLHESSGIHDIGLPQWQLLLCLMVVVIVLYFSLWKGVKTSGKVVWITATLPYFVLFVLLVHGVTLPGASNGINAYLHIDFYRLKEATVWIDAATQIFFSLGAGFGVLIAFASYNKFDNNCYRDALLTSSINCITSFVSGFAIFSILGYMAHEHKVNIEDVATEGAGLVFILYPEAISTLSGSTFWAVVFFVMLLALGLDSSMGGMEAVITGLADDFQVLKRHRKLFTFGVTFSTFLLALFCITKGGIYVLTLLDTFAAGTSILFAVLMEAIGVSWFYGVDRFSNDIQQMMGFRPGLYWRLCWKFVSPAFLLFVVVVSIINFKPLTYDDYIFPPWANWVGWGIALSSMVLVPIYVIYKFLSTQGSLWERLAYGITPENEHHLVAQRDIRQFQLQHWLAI

As to `COc1ccc(C2=NNC(=O)C3CC=CCC23)cc1OC` (configuration not stated), the outcome in [1], in series [2], in series [3], in series [4], in series [7] and in series [10] was Active. Further, the Stability result in series [5] is on record as “Stable”. The t1/2 in [6] is 3.522 h. In addition, the pKi in series [8] is 6.60; in [9], less than 6.00.

In the case of `CNCCC1CCC(CCc2cc(F)ccc2OC)O1` (configuration not stated), in series [11], the pIC50 is less than 4.00.

Consider `CNCCC(Oc1ccc(C(F)(F)F)cc1)c1ccccc1` (configuration not stated), for which the result in series [12] and in series [14] was inactive. The outcome in series [13] and in series [15] was Active.

As to `COc1ccc(C2CNC(=O)C2)cc1OC1CCCC1` (configuration not stated), the outcome in [16] was inactive. In addition, in series [17], the result was Active.

Turning to `COc1ccc(F)cc1CCC1CCC(CCN)O1` (configuration not stated), the outcome in [3] and in series [18] was inactive.

Consider `COc1ccc(F)cc1CCCC1CCC(CCN)O1` (configuration not stated), for which, in [19], the result was inactive.

For the molecule `COc1ccc(F)c(CCCC2CCC(CCNCCCCCN3N=C(c4ccc(OC)c(OC)c4)[C@H]4CC=CC[C@H]4C3=O)O2)c1` (mixture of isomers), the negative-log Ki (pKi) is 8.92 in series [20]; 6.30 in [8]; 5.13 in series [22]; 5.27 in [23]; less than 6.00 in series [9]. Also, the Stability result in [5] and in series [6] was “Stable” throughout. Also, the pIC50 in series [21] was 5.13; in [11], 5.27.

For `COc1ccc(F)cc1CCC1CCC(CCNCCCCCN2N=C(c3ccc(OC)c(OC)c3)[C@H]3CC=CC[C@H]3C2=O)O1` (mixture of isomers), the result in series [1], in [2], in series [7] and in [10] was Active. The pKi is 8.70 in series [20]; 6.70 in series [8]; 6.81 in series [25]; 5.61 in series [23]; less than 6.00 in series [9]. In addition, the pIC50 in [24] is 6.90; in series [11], 5.45. In addition, the result in series [4] was inactive. For the same molecule, the Stability entry in series [5] was “Stable”. The t1/2 in series [6] amounted to 2.565 h.

Turning to `COc1ccc(C2=NN(CCCCCBr)C(=O)[C@@H]3CC=CC[C@H]23)cc1OC` (racemic), the pIC50 in series [24] and in series [11] was less than 4.00 throughout. Besides, the pKi in series [25] and in series [23] was less than 4.00 each time.
